Laboratory results reported in ChEMBL document CHEMBL1765029, “Synthesis and biological evaluation of estradiol linked pyrrolo[2,1-c][1,4]benzodiazepine (PBD) conjugates as potential anticancer agents” (2011).
Where a name gives a salt, the structure may show the parent alone. Active and inactive are the calls of the source. The calls are words filed in the database; no cut-off is given here.

Legend:
KB = assay: Cytotoxicity against human KB cells by sulforhodamine B method; assay type: functional
A549 = assay: Cytotoxicity against human A549 cells by sulforhodamine B method; assay type: functional
ZR-75-1 = assay: Cytotoxicity against human ZR-75-1 cells by sulforhodamine B method; assay type: functional
COLO 205 = assay: Cytotoxicity against human COLO205 cells by sulforhodamine B method; assay type: functional
[1] = Cytotoxicity against human DWD cells by sulforhodamine B method; assay type: functional
[2] = Cytotoxicity against human Gurav cells by sulforhodamine B method; assay type: functional
MCF7 [3] = assay: Cytotoxicity against human MCF7 cells by sulforhodamine B method; assay type: functional
PC-3 = assay: Cytotoxicity against human PC3 cells by sulforhodamine B method; assay type: functional
SiHa = assay: Cytotoxicity against human SiHa cells by sulforhodamine B method; assay type: functional
HOP-62 = assay: Cytotoxicity against human HOP62 cells by sulforhodamine B method; assay type: functional
A2780 = assay: Cytotoxicity against human A2780 cells by sulforhodamine B method; assay type: functional
MCF7 [4] = assay: Cytotoxicity against human MCF7 cells at 4 uM after 24 hrs by MTT assay; assay type: functional, cell-based
Summary of the method: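 MCF-7 cells seeded at 10,000 per well, incubated overnight, then treated at 4 µM for 24 h; DMSO control. Medium replaced with MTT, 2 h at 37 °C. Formazan solubilised in extraction buffer, absorbance read at 570 nm, expressed as percent viability.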

MCF7 [5] = assay: Cell cycle arrest in human MCF7 cells assessed as accumulation at G2/M phase using propidium iodide staining at 4 uM after 24 hrs by flow cytometry; assay type: functional
Summary of the method: (§1)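 MCF-7 cells (5 × 10⁵ per 60 mm dish) grown 24 h, then exposed to 4 µM compound for a further 24 h; DMSO-treated control. Cells trypsinised, fixed in ice-cold 70% ethanol at 4 °C for 30 min, RNase-treated (1 mg/mL, 37 °C, 30 min), stained with propidium iodide/citrate/Triton X-100. DNA content read on 20,000 events by flow cytometry; percent cells per phase reported.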

MCF7 [6] = assay: Cell cycle arrest in human MCF7 cells assessed as accumulation at S phase using propidium iodide staining at 4 uM after 24 hrs by flow cytometry; assay type: functional; summary of the method: as §1
MCF7 [7] = assay: Cell cycle arrest in human MCF7 cells assessed as accumulation at G1 phase using propidium iodide staining at 4 uM after 24 hrs by flow cytometry; assay type: functional; summary of the method: as §1
MCF7 [8] = assay: Cell cycle arrest in human MCF7 cells assessed as accumulation at G0 phase using propidium iodide staining at 4 uM after 24 hrs by flow cytometry; assay type: functional; summary of the method: as §1

Compound | GI50 (KB) [nM] | GI50 (A549) [nM] | GI50 (ZR-75-1) [nM] | GI50 (COLO 205) [nM] | GI50 [1] [nM] | GI50 [2] [nM] | GI50 (MCF7 [3]) [nM] | GI50 (PC-3) [nM] | GI50 (SiHa) [nM] | GI50 (HOP-62) [nM] | GI50 (A2780) [nM] | Activity (MCF7 [4]) | Activity (MCF7 [5]) [%] | Activity (MCF7 [6]) [%] | Activity (MCF7 [7]) [%] | Activity (MCF7 [8]) [%]
COc1cc2c(cc1OCc1cn(CCCOc3ccc4c(c3)CC[C@@H]3[C@@H]4CC[C@]4(C)[C@@H](O)CC[C@@H]34)nn1)N=C[C@@H]1CCCN1C2=O | 310 | 180 | 190 | 170 | 160 | 170 | 120 | 190 | 1140 | 1180 | 170 | – | – | – | – | –
COc1cc2c(cc1OCCCOc1ccc3c(c1)CC[C@@H]1[C@@H]3CC[C@]3(C)[C@@H](O)CC[C@@H]13)N=C[C@@H]1CC(F)(F)CN1C2=O | 150 | 2810 | 180 | 100 | 2040 | 2180 | 170 | 2400 | 2810 | 2110 | 2100 | – | – | – | – | –
COc1cc2c(cc1OCCCCCN1CCN(CCCCCOc3ccc4c(c3)CC[C@@H]3[C@@H]4CC[C@]4(C)[C@@H](O)CC[C@@H]34)CC1)N=C[C@@H]1CC(F)(F)CN1C2=O | 810 | 130 | 120 | 170 | 1320 | 150 | 140 | 190 | 190 | 170 | 160 | – | – | – | – | –
COc1cc2c(cc1OCc1cn(CCCOc3ccc4c(c3)CC[C@@H]3[C@@H]4CC[C@]4(C)[C@@H](O)CC[C@@H]34)nn1)N=C[C@@H]1CC(F)(F)CN1C2=O | 190 | 170 | 170 | 140 | 170 | 170 | 110 | 140 | 1120 | 180 | 1270 | – | – | – | – | –
COc1cc2c(cc1OCCCCCOc1ccc3c(c1)CC[C@@H]1[C@@H]3CC[C@]3(C)[C@@H](O)CC[C@@H]13)N=C[C@@H]1CCCN1C2=O | 2130 | 2200 | 1190 | 190 | 180 | 2040 | 170 | 2190 | 2180 | 2240 | 1190 | – | – | – | – | –
COc1cc2c(cc1OCCCCCOc1ccc3c(c1)CC[C@@H]1[C@@H]3CC[C@]3(C)[C@@H](O)CC[C@@H]13)N=C[C@@H]1CC(F)(F)CN1C2=O | 140 | 2810 | 190 | 200 | 2170 | 2190 | 170 | 2420 | 2810 | 2110 | 2120 | – | – | – | – | –
COc1cc2c(cc1OCCCOc1ccc3c(c1)CC[C@@H]1[C@@H]3CC[C@]3(C)[C@@H](O)CC[C@@H]13)N=C[C@@H]1CCCN1C2=O | 2110 | 2100 | 1190 | 160 | 170 | 2050 | 170 | 2080 | 2120 | 2230 | 1190 | – | – | – | – | –
COc1cc2c(cc1OCc1cn(CCCCCOc3ccc4c(c3)CC[C@@H]3[C@@H]4CC[C@]4(C)[C@@H](O)CC[C@@H]34)nn1)N=C[C@@H]1CC(F)(F)CN1C2=O | 190 | 170 | 180 | 160 | 180 | 190 | 110 | 170 | 1210 | 190 | 1800 | Active | 21.8 | 22.3 | 55 | 0.74
COc1cc2c(cc1OCCCN1CCN(CCCOc3ccc4c(c3)CC[C@@H]3[C@@H]4CC[C@]4(C)[C@@H](O)CC[C@@H]34)CC1)N=C[C@@H]1CC(F)(F)CN1C2=O | 170 | 120 | 120 | 140 | 100 | 130 | < 100 | 130 | 160 | 150 | 110 | – | – | – | – | –
COc1cc2c(cc1OCCCCCOc1ccc3c(c1)CC[C@@H]1[C@@H]3CC[C@]3(C)[C@@H](O)CC[C@@H]13)N=C[C@@H]1C[C@@H](F)CN1C2=O | 2170 | 180 | 170 | 170 | 1900 | 180 | 150 | 190 | 2310 | 190 | 190 | – | – | – | – | –
COc1cccc2c1C(=O)c1c(O)c3c(c(O)c1C2=O)C[C@@](O)(C(=O)CO)C[C@@H]3O[C@H]1C[C@H](N)[C@H](O)[C@H](C)O1 [DOXORUBICIN HYDROCHLORIDE] | 170 | – | – | 140 | 100 | 170 | 170 | – | 170 | 140 | 160 | – | – | – | – | –
COc1cc2c(cc1OCc1cn(CCCCCOc3ccc4c(c3)CC[C@@H]3[C@@H]4CC[C@]4(C)[C@@H](O)CC[C@@H]34)nn1)N=C[C@@H]1CCCN1C2=O | 800 | 190 | 110 | 170 | 170 | 180 | 140 | 190 | 1170 | 1690 | 170 | – | – | – | – | –
COc1cc2c(cc1OCCCOc1ccc3c(c1)CC[C@@H]1[C@@H]3CC[C@]3(C)[C@@H](O)CC[C@@H]13)N=C[C@@H]1C[C@@H](F)CN1C2=O | 2160 | 180 | 140 | 160 | 1700 | 190 | 140 | 190 | 2120 | 180 | 170 | – | – | – | – | –
COc1cc2c(cc1OCCCCCN1CCN(CCCCCOc3ccc4c(c3)CC[C@@H]3[C@@H]4CC[C@]4(C)[C@@H](O)CC[C@@H]34)CC1)N=C[C@@H]1CCCN1C2=O | 190 | 160 | 170 | 1160 | 170 | 190 | 140 | 190 | 170 | 1170 | 1700 | – | – | – | – | –
COc1cc2c(cc1OCCCCCN1CCN(CCCCCOc3ccc4c(c3)CC[C@@H]3[C@@H]4CC[C@]4(C)[C@@H](O)CC[C@@H]34)CC1)N=C[C@@H]1C[C@@H](F)CN1C2=O | 140 | 110 | < 100 | 140 | 150 | 130 | 130 | 170 | 160 | 130 | 110 | – | – | – | – | –
